A selection: hits, their analogues and other compounds. The true share with any hit is near 4.7%.
aSyn UTR inh = MLPCN primary screen, SNCA 5' untranslated region; alpha-synuclein 5'UTR reporter, inhibitor activity; inhibition, % (tested at 7.5 µM); actives 0.82% (n = 300,000); AID 1813; in the data active = inhibition above about 60%;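 also: H4 neuroglioblastoma cells stably carrying SNCA 5'UTR luciferase fusion; 0% = DMSO wells and 100% = positive control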
IMP-1 inh = blocks Pseudomonas aeruginosa IMP-1 metallo-beta-lactamase. inhibition, % at 5.6 µM. AID 1556. actives 0.45% (n = 290,000). purified IMP-1, nitrocefin hydrolysis, epi-absorbance fluorescence;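 active = inhibition above the mean plus 3 SD of all compounds in the same screening run, cut at about 4.5% in these data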;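 also: 0% = IMP-1 with DMSO and 100% = DMSO wells lacking enzyme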
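Test system: recombinant IMP-1 enzyme, purified / Medium: HEPES buffer pH 7.1 with ZnSO4 and Brij 35 / Doses: single dose, 5.6 µM / Times: 25 °C, 15 min preincubation, 25 min reaction / Detection: Epi-absorbance via hydrolysed-nitrocefin quenching of white-plate fluorescence, 480/530 nm, EDTA stop / Evaluation: percent inhibition from optical density relative to buffer-blank wells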
697 NFkB inh = inhibitors of the PMA/ionomycin-induced NF-kB reporter in 697 B cells. 697 B-cell NF-kB luciferase reporter, 16 h. inhibition, % at 4 µM. actives 0.33% (n = 330,000). AID 435022; in the data active = inhibition above about 35%
VIM-2 inhibitor = inhibitors of Pseudomonas aeruginosa VIM-2 metallo-beta-lactamase. inhibition, % at 5.6 µM. AID 1527. actives 0.89% (n = 290,000). purified VIM-2, nitrocefin hydrolysis, epi-absorbance fluorescence;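 active = inhibition above the mean of all tested compounds plus 3 SD, cutoff set per screening run, cut at about 7.5% in these data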;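 also: red hydrolysis product quenches plate fluorescence so inhibitors raise well fluorescence; 0% = enzyme with DMSO and 100% = DMSO without enzyme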
Jurkat NFkB inh = inhibitors of the PMA/ionomycin-induced NF-kB reporter in Jurkat cells | PMA/ionomycin-induced NF-kB luciferase reporter, luminescence | inhibition, % at 4 µM | actives 0.53% (n = 330,000) | AID 435003; in the data active = inhibition above about 50%
Mdm2-MdmX inh = human Mdm2/MdmX binding inhibition; O15151+Q00987; SaOS-2 split-luciferase Mdm2/MdmX complementation, luminescence; inhibition, % at 8 µM; actives 3% (n = 330,000);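 active = inhibition of at least 50% at 8 µM in the primary screen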
Target sequence (O15151 whole entry, looked up): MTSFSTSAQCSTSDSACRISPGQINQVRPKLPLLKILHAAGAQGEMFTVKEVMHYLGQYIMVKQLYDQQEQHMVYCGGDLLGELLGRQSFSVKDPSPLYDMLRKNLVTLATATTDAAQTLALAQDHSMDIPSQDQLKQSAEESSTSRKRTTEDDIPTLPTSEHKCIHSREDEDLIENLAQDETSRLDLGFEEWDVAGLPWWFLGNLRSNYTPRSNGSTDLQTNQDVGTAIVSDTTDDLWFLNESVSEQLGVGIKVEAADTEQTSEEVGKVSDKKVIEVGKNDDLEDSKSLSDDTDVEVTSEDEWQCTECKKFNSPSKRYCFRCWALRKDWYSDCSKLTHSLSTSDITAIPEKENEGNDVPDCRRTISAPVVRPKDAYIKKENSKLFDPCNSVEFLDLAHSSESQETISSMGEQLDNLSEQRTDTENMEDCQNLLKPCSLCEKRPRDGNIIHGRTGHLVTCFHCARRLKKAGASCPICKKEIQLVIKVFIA
Target sequence (Q00987 whole entry, looked up): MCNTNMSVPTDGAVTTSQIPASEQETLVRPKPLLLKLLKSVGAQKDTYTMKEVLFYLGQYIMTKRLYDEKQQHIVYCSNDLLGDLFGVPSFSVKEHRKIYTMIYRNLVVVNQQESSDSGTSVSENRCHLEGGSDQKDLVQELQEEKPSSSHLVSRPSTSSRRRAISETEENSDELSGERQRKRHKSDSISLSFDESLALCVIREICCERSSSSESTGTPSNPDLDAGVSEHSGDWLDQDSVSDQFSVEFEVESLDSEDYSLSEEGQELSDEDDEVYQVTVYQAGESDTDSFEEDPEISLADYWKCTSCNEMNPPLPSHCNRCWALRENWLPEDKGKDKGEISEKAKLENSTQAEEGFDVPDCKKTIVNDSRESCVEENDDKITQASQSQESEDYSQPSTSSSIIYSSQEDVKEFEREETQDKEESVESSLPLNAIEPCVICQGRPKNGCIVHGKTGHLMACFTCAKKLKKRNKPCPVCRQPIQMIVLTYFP
Starred values were filed as active, the others as inactive; nt = not tested or not shown.

SMILES	aSyn UTR inh	IMP-1 inh	697 NFkB inh	VIM-2 inhibitor	Jurkat NFkB inh	Mdm2-MdmX inh
COc1ccc(-c2[nH]c(-c3cccc(OC)c3)nc2SCC(=O)NCc2ccco2)cc1	nt	-3.9	2.8	-3.2	-20.2	9.0
CC(=O)Nc1ccc(Nc2cc(N3CCOCC3)c3nonc3c2[N+](=O)[O-])cc1	10.4	-0.3	-9.7	2.8	-12.7	29.7
Cc1ccc2nc(Cl)c3cc(C(=O)N(CCN(C)C)Cc4ccco4)sc3c2c1	-42.8	1.6	-39.5	8.3*	-18.1	39.6
COc1ccc(N2C(=O)NC(NC(=O)C(C)(C)C)(C(F)(F)F)C2=O)cc1 (stereo unspecified)	15.8	-2.3	4.6	-1.4	8.0	-18.1
CC(C)(C)c1cc(CNC2CS(=O)(=O)C[C@@H]2O)cc(C(C)(C)C)c1O (stereo partly specified)	-34.6	7.3*	-0.4	-0.5	1.2	8.1
CC(C)CCNC(=O)C1CCN(S(=O)(=O)c2ccc(-n3cnnn3)cc2)CC1	-5.8	-2.6	13.0	-1.7	-8.0	12.2
C(=N\Nc1nc2ccccc2[nH]1)/c1ccccn1	111.7*	-3.3	nt	-3.6	nt	nt
NC(=O)C1CCN(C(=O)CCc2nc3ccccc3c(=O)[nH]2)CC1	-22.7	-1.1	17.0	0.3	-4.1	-17.0
Cc1ccsc1/C=N/NC(=O)C1C(=O)NCC1c1ccccc1 (stereo unspecified)	-20.0	-2.5	20.6	-0.1	10.8	8.9
COc1ccc(-c2noc(CCCC(=O)NC3CCCC3)n2)cc1	62.4*	-2.4	1.0	-0.8	14.5	35.2
COC1=CC(=O)C[C@@H](C)[C@]12Oc1c(Cl)c(OC)cc(OC)c1C2=O	24.4	-1.7	5.6	-3.5	14.5	0.4
COc1nc(NC(C)C)nc(N(C#N)CN2C(=O)c3ccccc3S2(=O)=O)n1	-0.7	12.0*	8.7	6.8	3.1	0.9
O=S(=O)(Nc1ccc2c3c(cccc13)CC2)c1ccc(F)cc1	9.2	7.8*	-7.6	-0.3	3.7	10.5
COc1ccc(OCC(NS(=O)(=O)c2ccc(-n3cnnn3)cc2)C(C)C)cc1 (stereo unspecified)	-1.2	-3.2	-22.9	-4.3	2.9	3.2
O=C(Nc1scc(-c2ccccc2)c1C(=O)O)c1ccco1	-3.9	4.8*	2.7	-1.7	7.0	-2.1
O=C(CSc1nc2sc3c(c2c(=O)n1-c1ccccc1)CCCC3)N/N=C/c1ccccc1C(=O)O	18.9	-0.6	6.5	0.4	7.1	17.3
CCOC(=O)c1cc2occc2n1Cc1ccc(F)cc1	-0.3	24.1*	-14.2	-2.6	-6.8	14.6
COc1cccc(C(C)N(C)Cc2nc(-c3ccoc3)oc2C)c1 (stereo unspecified)	-3.1	-3.0	11.8	-0.5	0.8	-20.7
CC(C)NC(=O)N(C)C[C@H]1Oc2ccc(NS(=O)(=O)c3ccccc3)cc2C(=O)N([C@H](C)CO)C[C@H]1C	nt	nt	16.1	nt	-4.6	-23.5
CC(C)Nc1nc(Cl)nc(N(C#N)CN2C(=O)c3ccccc3S2(=O)=O)n1	-22.1	6.9*	1.9	3.5	3.7	8.4
COc1ccc(NC(=O)c2ccc(OC(F)F)cc2)cc1Cl	-167.5	0.2	-99.8	-0.6	-137.2	-93.5
Cc1ncc(CO)c2c1Oc1nc(-c3ccccc3)nc(SCC(=O)N(C)c3ccccc3)c1C2	6.5	7.9*	17.9	2.2	17.6	21.4
C(=N\Nc1nc2ccccc2[nH]1)/c1ccc2ncccc2c1	94.6*	-3.5	-131.8	-3.9	-19.5	-77.9
N#Cc1ccccc1OCC(=O)NNC(=O)CNC(=O)c1cccc(Br)c1	nt	nt	16.2	nt	0.6	7.6
CCOCCCNC(=O)C(c1ccc(C)cc1)N(Cc1cccs1)C(=O)CNC(C)=O (stereo unspecified)	-7.6	-1.5	18.8	-0.9	-3.1	17.2
SMILES	aSyn UTR inh	IMP-1 inh	697 NFkB inh	VIM-2 inhibitor	Jurkat NFkB inh	Mdm2-MdmX inh
Nc1ccc(-c2c3ccccc3nc3ccccc23)cc1	16.0	-1.4	nt	9.6*	nt	nt
O=C(O)c1ccc(COc2ccc3c4c(c(=O)oc3c2)CCC4)o1	12.8	0.4	-11.0	8.5*	5.7	-10.4
CN1CCN(c2ccc(NC(=O)c3cc([N+](=O)[O-])ccc3N3CCOCC3)cc2)CC1	-22.8	-2.4	12.5	12.2*	-6.2	17.8
CCc1nnc(NC(=O)c2cccc(C(=O)Nc3nnc(CC)s3)n2)s1	66.0*	-2.2	nt	-3.6	nt	nt
Cc1nc(N)nc(N)c1/C=C/C(C)(C)c1ccc(Cl)cc1	124.8*	-0.8	nt	0.7	nt	nt
Cc1ncc(CO)c2c1Oc1nc(-c3ccccc3)nc(SCC(=O)N3CCOCC3)c1C2	-40.1	31.9*	12.9	2.9	6.8	28.1
Cc1cc2nc(/C=C/c3cccnc3)[nH]c2cc1C	92.1*	-2.1	-141.6	-2.6	-20.8	-13.3
Cc1cc(C(=O)COC(=O)c2cccnc2Cl)c(C)n1C	nt	nt	-80.4	nt	-99.0	-47.7
COC(=O)c1cc(NCc2ccccc2F)ccc1N1CCOCC1	13.5	15.0*	-3.8	-2.0	-10.2	5.5
CCc1ccc(-c2nc(CSCC(=O)N3CCN(c4ccccn4)CC3)c(C)o2)cc1	81.6*	-3.1	-8.8	-3.9	3.8	17.7
COc1cc(/C=N/N=C(/N)c2nonc2N)cc(Br)c1OCc1cccc(C)c1	-22.4	-2.0	8.3	-2.8	3.4	25.9
Cc1[nH]c2ccccc2c1Cc1nnc(SCC(N)=O)o1	7.8	9.6*	10.0	0.3	14.4	14.8
CCOc1ccccc1CNc1ccc(N2CCOCC2)c(C(=O)O)c1	17.4	-2.5	16.8	-3.9	6.7	19.5
Cc1ccc(S(=O)(=O)NC2CC(C)(C)N(O)C(C)(C)C2)cc1	nt	nt	18.8	nt	5.9	-0.4
Cn1c(=O)c(Oc2ccc(F)cc2)c(O)c2ccccc21	15.5	0.2	18.5	-0.5	3.3	-14.7
N=c1c(S(=O)(=O)c2ccccc2)cc2c(=O)n3ccccc3nc2n1CCCN1CCOCC1	-10.7	-0.8	2.4	9.2*	-8.3	-4.7
O=C(Nc1ccccc1)c1nc[nH]c1C(=O)NCCCNC(=O)c1[nH]cnc1C(=O)Nc1ccccc1	nt	nt	17.8	nt	-0.2	39.4
O=c1oc2ccccc2c(O)c1Cc1cc(Cl)c2cccnc2c1O	-7.0	-1.0	8.9	-2.0	-3.4	28.0
COc1ccc(CC(=O)NCC(C)(C)N2CCOCC2)cc1	-1.6	-3.3	22.0	-5.1	-5.7	28.9
O=C1c2ccccc2C(=O)c2c1ncn2-c1ccccc1	70.3*	-0.8	-14.5	-1.2	7.1	4.1
c1ccc(-c2nnc3ccc(N4CCC5(CC4)OCCO5)nn23)cc1	24.1	-1.8	-1.4	8.7*	0.6	-2.0
CCOC(=O)C1=C(C)N=c2s/c(=C\c3cccc(OCC(=O)O)c3)c(=O)n2C1c1ccccc1OC (stereo unspecified)	16.1	0.0	-17.5	-0.9	3.7	6.2
O=S(=O)(Nc1nc2ccccc2nc1NCc1ccco1)c1ccc(F)cc1	0.5	-4.0	5.1	-4.0	12.5	-14.8
Cc1cc(O)c(C(=O)/C=C/c2cccc([N+](=O)[O-])c2)c(=O)o1	0.8	-2.1	10.1	-2.9	0.9	12.8
O=C(Nc1csc([N+](=O)[O-])c1)Nc1c(Cl)cccc1Cl	20.5	-5.5	24.3	-3.5	17.9	30.0
